Key:
[1] = Percent toxicity at 10 ug/mL on OH-I cells; format: functional, Homo sapiens
Summary of the method: (§1)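 Static toxicity test on uninfected OH-I monolayers at or near 100% confluency, in 2% McCoy's with 0.25% DMSO. Compound given at the three highest concentrations (100, 32, 10 ug/mL). Monolayer reduction was scored against cell control; 50% or greater reduction counted as cytotoxic.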

[2] = Percent toxicity at 32 ug/mL on OH-I cells; range 50-100 %; format: functional, Homo sapiens; summary of the method: as §1
[3] = Percent toxicity at 100 ug/mL on OH-I cells; range 50-100 %; format: functional, Homo sapiens; summary of the method: as §1
[4] = Effective concentration dissolved in DMSO against HRV serotype 39 in OH-I cells by multiple-cycle CPE inhibition assay; spectrophotometric; format: functional, cell-based, Homo sapiens
Summary of the method: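 HRV serotype 39 CPE inhibition assay in triplicate 85% confluent OH-I monolayers, 2% McCoy's, 0.25% DMSO final, compound at 100–0.1 ug/mL. Once virus controls reached 80–100% CPE (32–320 TCID50), cells were stained with 0.4% crystal violet for 20–30 min at room temperature, destained with 30% methanol/10% acetic acid, and OD read at 550 nm. EC50 is the concentration giving a 50% OD increase versus virus control, from Chou–Chou dose-effect analysis.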

[5] = Effective concentration dissolved in DMSO against HRV serotype 39 in OH-I cells by multiple-cycle CPE inhibition assay; microscopic; format: functional, cell-based, Homo sapiens
Summary of the method: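 Multiple-cycle CPE inhibition assay, HRV serotype 39 (ATCC), 85% confluent OH-I monolayers in 2% McCoy's, 0.25% DMSO final. Triplicate wells received compound then three serial log virus dilutions. EC50 taken as the concentration giving 50% CPE inhibition.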

[6] = tested on: WI-38; assay: Effective concentration dissolved in DMSO against HRV serotype 39 in WI-38 cells by multiple-cycle CPE inhibition assay; microscopic; format: functional, cell-based; conditions: Homo sapiens
Summary of the method: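 Multiple-cycle CPE assay with HRV serotype 39 on 100% confluent WI-38 fibroblasts in 5% EMEM, 0.5% DMSO final. Triplicate monolayers received compound at 32, 10, 3.2, 1.0, 0.1 ug/mL plus three serial log virus dilutions. Read only microscopically (staining too weak) after virus controls reached 80–100% CPE at 32–320 TCID50. EC50 is the concentration giving 50% CPE inhibition.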

[7] = Percent toxicity at 10 ug/mL on OH-I cells; range 50-100 %; format: functional, Homo sapiens; summary of the method: as §1
[8] = tested on: WI-38; assay: Percent toxicity at 32 ug/mL on WI-38 cells; format: functional, Homo sapiens
Summary of the method: (§2)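 Static toxicity test on uninfected WI-38 monolayers at or near 100% confluency, in 5% EMEM with 0.5% DMSO. Compound given at the three highest concentrations (32, 10, 3.2 ug/mL). Monolayer reduction was scored against cell control; 50% or greater reduction counted as cytotoxic.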

[9] = tested on: WI-38; assay: Percent toxicity at 10 ug/mL on WI-38 cells; format: functional, Homo sapiens; summary of the method: as §2
[10] = tested on: WI-38; assay: Cytostatic concentration against WI-38 cells; format: functional, Homo sapiens

Structure (SMILES)	EC50 [4]	EC50 [5]	Toxicity [1]	Toxicity [2]	Toxicity [3]	EC50 [6]	Toxicity [7]	Toxicity [8]	Toxicity [9]	Cytostatic concentration [10]
O=C(Nc1ccc(SC(F)(F)F)cc1)Nc1ccc(-n2ccc(C(F)(F)F)n2)cc1	246 µM	247 µM		100%	100%	11.2 µM	100%	<=50%	<=50%	
COC(=O)c1ccc(CSc2nnc(-c3ccc4ncccc4c3)n2C)cc1	88.4 µM	142 µM			30%	< 82 µM				
Cc1cc(CCCOc2c(C)cc(-c3noc(C(F)(F)F)n3)cc2C)on1 [PLECONARIL]										30 µg/mL
CCOC(=O)/C=C/[C@H](C[C@@H]1CCNC1=O)NC(=O)[C@@H](CC(=O)[C@@H](NC(=O)c1cc(C)on1)C(C)C)Cc1ccc(F)cc1 [RUPINTRIVIR]										>100 µg/mL

Continued, in another order:

EC50 [4]	EC50 [5]	Structure (SMILES)	Toxicity [1]	Toxicity [2]	Toxicity [3]	EC50 [6]	Toxicity [7]	Toxicity [8]	Toxicity [9]	Cytostatic concentration [10]
17 µM	15 µM	CC1(C)CCc2cc(CN3CCN(c4ccc(C(F)(F)F)cn4)CC3)ccc2O1	30%	100%	100%	165 µM				
4.9 µM	121 µM	COc1cc2c(cc1OC)C(C)N(C(=O)Nc1ccc(OC(F)(F)F)cc1)CC2 (stereo not drawn)		100%	100%	< 78 µM	100%			
4.3 µM	7.3 µM	Cc1csc2c(N3CCN(C(=O)Nc4ccc(OC(F)(F)F)cc4)CC3)ncnc12		100%	100%	48 µM	100%			
32.1 µM	35.7 µM	CC1(C)CCc2cc(CN3CCN(c4ncc(C(F)(F)F)cc4Cl)CC3)ccc2O1	30%	100%	100%	< 72.7 µM				
